Measured values from ChEMBL document CHEMBL4732114, “Design and structural optimization of novel 2H-benzo[h]chromene derivatives that target AcrB and reverse bacterial multidrug resistance” (Eur J Med Chem, 2021).
Converted amounts (≈) assume the structure as drawn.

Legend:
[1] = target: T1, Multidrug efflux pump subunit AcrB (Escherichia coli (strain K12)) (UniProt P31224); test: Inhibition of AcrB in multidrug-resistant Escherichia coli BW25113 assessed as potentiation of levofloxacin-induced antibacterial activity by measuring levofloxacin MIC at 16 ug/ml by checkerboard titration method (reference value: 0.06 ug/ml); conditions: dose 16.0 µg/ml
T1 sequence (whole entry): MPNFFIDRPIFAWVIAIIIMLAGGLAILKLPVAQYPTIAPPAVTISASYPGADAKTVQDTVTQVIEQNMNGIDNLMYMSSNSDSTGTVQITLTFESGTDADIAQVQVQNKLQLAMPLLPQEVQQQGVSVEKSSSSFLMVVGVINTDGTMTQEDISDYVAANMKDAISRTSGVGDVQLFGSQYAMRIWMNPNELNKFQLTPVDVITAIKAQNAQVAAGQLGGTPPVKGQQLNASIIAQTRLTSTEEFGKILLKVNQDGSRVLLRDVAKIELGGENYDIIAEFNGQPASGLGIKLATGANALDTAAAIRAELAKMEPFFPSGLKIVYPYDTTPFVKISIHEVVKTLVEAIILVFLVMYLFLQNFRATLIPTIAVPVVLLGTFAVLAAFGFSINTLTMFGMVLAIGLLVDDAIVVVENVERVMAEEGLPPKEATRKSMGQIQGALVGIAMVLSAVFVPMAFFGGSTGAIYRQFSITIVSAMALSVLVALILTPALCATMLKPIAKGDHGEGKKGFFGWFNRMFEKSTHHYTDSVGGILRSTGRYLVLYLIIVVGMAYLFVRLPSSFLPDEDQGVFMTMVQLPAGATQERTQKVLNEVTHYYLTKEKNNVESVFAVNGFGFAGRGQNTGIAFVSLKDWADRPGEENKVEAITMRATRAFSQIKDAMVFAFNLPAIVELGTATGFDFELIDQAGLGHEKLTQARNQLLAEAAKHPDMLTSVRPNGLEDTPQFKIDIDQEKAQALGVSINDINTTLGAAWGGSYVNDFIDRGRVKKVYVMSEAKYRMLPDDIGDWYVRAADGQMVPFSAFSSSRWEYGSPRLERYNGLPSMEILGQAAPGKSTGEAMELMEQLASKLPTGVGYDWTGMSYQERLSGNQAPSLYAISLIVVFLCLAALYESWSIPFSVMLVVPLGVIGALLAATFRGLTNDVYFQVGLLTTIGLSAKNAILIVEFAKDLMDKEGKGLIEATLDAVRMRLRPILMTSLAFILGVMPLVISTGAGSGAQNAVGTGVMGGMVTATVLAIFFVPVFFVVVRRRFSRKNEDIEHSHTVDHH

Cell membrane [2] = test: Induction of outer membrane permeabilization in wild type Escherichia coli BW25113 assessed as increase in nitrocefin hydrolysis at 128 ug/ml in presence of CCCP by spectroscopic analysis; conditions: dose 128 µg/ml
In short: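 Intact E. coli were treated with 10 μM CCCP to block nitrocefin efflux, then given compound, nothing, or polymyxin B as permeabilizer control. Nitrocefin was added, and hydrolysis by periplasmic β-lactamase was followed as the rise in absorbance at 490 nm. Duplicate experiments were run on different days.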

[3] = target: T1, Multidrug efflux pump subunit AcrB (Escherichia coli (strain K12)); conditions: Escherichia coli BW25113; dose 16.0 µg/ml
[4] = target: T1, Multidrug efflux pump subunit AcrB (Escherichia coli (strain K12)); test: Inhibition of AcrB in multidrug-resistant Escherichia coli BW25113 assessed as potentiation of tetraphenylphosphonium-induced antibacterial activity by measuring tetraphenylphosphonium MIC at 128 ug/ml by checkerboard titration method (reference value: 1024 ug/ml); conditions: dose 128.0 µg/ml
[5] = target: T1, Multidrug efflux pump subunit AcrB (Escherichia coli (strain K12)); test: Inhibition of AcrB in multidrug-resistant Escherichia coli BW25113 assessed as potentiation of levofloxacin-induced antibacterial activity by measuring levofloxacin MIC at 32 ug/ml by checkerboard titration method (reference value: 0.06 ug/ml); conditions: dose 32.0 µg/ml
[6] = target: T1, Multidrug efflux pump subunit AcrB (Escherichia coli (strain K12)); test: Inhibition of AcrB in multidrug-resistant Escherichia coli BW25113 assessed as potentiation of levofloxacin-induced antibacterial activity by measuring levofloxacin MIC at 64 ug/ml by checkerboard titration method (reference value: 0.06 ug/ml); conditions: dose 64.0 µg/ml
[7] = target: T1, Multidrug efflux pump subunit AcrB (Escherichia coli (strain K12)); test: Inhibition of AcrB in multidrug-resistant Escherichia coli BW25113 assessed as potentiation of levofloxacin-induced antibacterial activity by measuring levofloxacin MIC at 128 ug/ml by checkerboard titration method (reference value: 0.06 ug/ml); conditions: dose 128.0 µg/ml
[8] = target: T1, Multidrug efflux pump subunit AcrB (Escherichia coli (strain K12)); test: Inhibition of AcrB in multidrug-resistant Escherichia coli BW25113 assessed as potentiation of erythromycin-induced antibacterial activity by measuring erythromycin MIC at 16 ug/ml by checkerboard titration method (reference value: 64 ug/ml); conditions: dose 16.0 µg/ml
[9] = target: T1, Multidrug efflux pump subunit AcrB (Escherichia coli (strain K12)); test: Inhibition of AcrB in multidrug-resistant Escherichia coli BW25113 assessed as potentiation of chloramphenicol-induced antibacterial activity by measuring chloramphenicol MIC at 8 ug/ml by checkerboard titration method (reference value: 8 ug/ml); conditions: dose 8.0 µg/ml
[10] = target: T1, Multidrug efflux pump subunit AcrB (Escherichia coli (strain K12)); test: Inhibition of AcrB in multidrug-resistant Escherichia coli BW25113 assessed as potentiation of erythromycin-induced antibacterial activity by measuring erythromycin MIC at 64 ug/ml by checkerboard titration method (reference value: 64 ug/ml); conditions: dose 64.0 µg/ml
[11] = target: T1, Multidrug efflux pump subunit AcrB (Escherichia coli (strain K12)); test: Inhibition of AcrB in multidrug-resistant Escherichia coli BW25113 assessed as potentiation of tetraphenylphosphonium-induced antibacterial activity by measuring tetraphenylphosphonium MIC at 16 ug/ml by checkerboard titration method (reference value: 1024 ug/ml); conditions: dose 16.0 µg/ml
[12] = target: T1, Multidrug efflux pump subunit AcrB (Escherichia coli (strain K12)); test: Inhibition of AcrB in multidrug-resistant Escherichia coli BW25113 assessed as potentiation of erythromycin-induced antibacterial activity by measuring erythromycin MIC at 8 ug/ml by checkerboard titration method (reference value: 64 ug/ml); conditions: dose 8.0 µg/ml
[13] = target: T1, Multidrug efflux pump subunit AcrB (Escherichia coli (strain K12)); test: Inhibition of AcrB in multidrug-resistant Escherichia coli BW25113 assessed as potentiation of chloramphenicol-induced antibacterial activity by measuring chloramphenicol MIC at 64 ug/ml by checkerboard titration method (reference value: 8 ug/ml); conditions: dose 64.0 µg/ml
Cell membrane [14] = test: Induction of inner membrane permeabilization in wild type Escherichia coli BW25113 assessed as perturbation of proton motive force at 32 ug/ml measured after 10 mins in presence of CCCP and glucose by Di0C2(3) probe based fluorescence assay; conditions: escherichia coli bw25113, 10 min, dose 32 µg/ml
In short: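 Cell suspensions were left untreated or exposed to 8-128 µg/mL compound for 10 min. DiOC₂(3) was then added and fluorescence followed to a plateau. Cells were re-energized with 0.5% glucose, and the rise in fluorescence was read as membrane-potential build-up. CCCP was added last to dissipate the potential.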

Row | SMILES | MIC [1] | Activity (Cell membrane [2]) | MIC [3] | MIC [4] | MIC [5] | MIC [6] | MIC [7] | MIC [8] | MIC [9] | MIC [10] | MIC [11] | MIC [12] | MIC [13] | Activity (Cell membrane [14])
1 | COc1cccc(COc2cccc3c4c(c(-c5nnco5)cc23)CCC(C)(C)O4)c1 | 0.06 µg/mL | Not Active | 16 µg/mL (≈ 38.4 µM) | 512 µg/mL | 0.06 µg/mL | 0.06 µg/mL | 0.06 µg/mL | 64 µg/mL | 8 µg/mL | 64 µg/mL | 1020 µg/mL | 64 µg/mL | 8 µg/mL | –
2 | CC1(C)CCc2c(Cn3cnnn3)cc3c(OCc4ccc(OC(F)(F)F)cc4)cccc3c2O1 | 0.06 µg/mL | Not Active | 16 µg/mL (≈ 33 µM) | 1020 µg/mL | 0.06 µg/mL | 0.06 µg/mL | 0.06 µg/mL | 64 µg/mL | 8 µg/mL | 64 µg/mL | 1020 µg/mL | 64 µg/mL | 8 µg/mL | –
3 | C=CC(=O)Nc1ccc(COc2cccc3c4c(c(Cn5cnnn5)cc23)CCC(C)(C)O4)cc1 | 0.06 µg/mL | – | 16 µg/mL (≈ 34.1 µM) | 1020 µg/mL | 0.06 µg/mL | 0.06 µg/mL | 0.06 µg/mL | 64 µg/mL | 8 µg/mL | 32 µg/mL | 1020 µg/mL | 64 µg/mL | 4 µg/mL | –
4 | CC1(C)CCc2c(Cn3cnnn3)cc3c(OCc4ccc([N+](=O)[O-])cc4)cccc3c2O1 | 0.06 µg/mL | Not Active | 16 µg/mL (≈ 35.9 µM) | 512 µg/mL | 0.06 µg/mL | 0.06 µg/mL | 0.06 µg/mL | 64 µg/mL | 8 µg/mL | 64 µg/mL | 1020 µg/mL | 64 µg/mL | 8 µg/mL | –
5 | COc1cccc(COc2cccc3c4c(c(C(=O)N5CCOCC5)cc23)CCC(C)(C)O4)c1 | 0.06 µg/mL | Not Active | 16 µg/mL (≈ 34.7 µM) | 128 µg/mL | 0.06 µg/mL | 0.06 µg/mL | 0.06 µg/mL | 64 µg/mL | 4 µg/mL | 32 µg/mL | 512 µg/mL | 64 µg/mL | 4 µg/mL | Not Active
6 | COc1cccc(COc2cccc3c4c(c(C(=O)O)cc23)CCC(C)(C)O4)c1 | 0.06 µg/mL | Not Active | 16 µg/mL (≈ 40.8 µM) | 256 µg/mL | 0.06 µg/mL | 0.06 µg/mL | 0.06 µg/mL | 64 µg/mL | 8 µg/mL | 32 µg/mL | 1020 µg/mL | 64 µg/mL | 4 µg/mL | Not Active
7 | CC(C)NCCOc1ccc2c(c1)OC(C)(C)CC2=O | 0.03 µg/mL | Not Active | 16 µg/mL (≈ 57.7 µM) | 1020 µg/mL | 0.03 µg/mL | 0.03 µg/mL | 0.03 µg/mL | 64 µg/mL | 8 µg/mL | 64 µg/mL | 1020 µg/mL | 64 µg/mL | 8 µg/mL | –
